The source made the active and inactive calls. The calls are words filed in the database; no cut-off is given here.
Columns and labels:
Serum [1] = assay: (§1) Half life in human serum at 40 mM by HPLC; type: ADME, cell-free; details: 40000 µM
Procedure, shortened: (§2)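 Serum came from a healthy volunteer's whole blood (12 h at 4 °C, spun 1500g, stored at −80 °C). A 40 mM stock in water was mixed with serum and RPMI-1640 (1:3 serum:medium) and incubated at 37 °C for up to 24 h.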

[2] = Metabolic stability in human serum assessed as hydrolysis of compound at 40 mM incubated for 24 hrs measured after every 1 hr over 24 hrs by HPLC; type: ADME, cell-free; details: read-out: Drug metabolism
Procedure, shortened: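 40 mM stock in water, 4.5 μL, combined with 180 μL human serum (healthy volunteer) and 540 μL RPMI-1640 and incubated at 37 °C for up to 24 h. Aliquots were heated to 80 °C for 30 min, cleaned up, and analysed by HPLC. Heat-only controls were run without serum. Hydrolysis was followed from the change in HPLC peak area.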

[3] = Half life in Tris buffer at pH 9.8 at 0.2 mg by HPLC in presence of alkaline phosphatase; type: physicochemical; details: in vitro
Procedure, shortened: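 Compound 0.2 mg incubated with calf intestine alkaline phosphatase 12.5 units in Tris-HCl/MgCl2 at final pH 9.8 and 37 °C. Sampled hourly for 8 h; reaction stopped at 80 °C for 15 min. Samples passed through an anion-exchange cartridge. Half-life from change in HPLC peak area.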

[4] = target: P2Y purinoceptor 2 (Homo sapiens) (UniProt P41231); assay: Agonist activity at P2Y2R; type: functional
Chain of P2Y purinoceptor 2 (Homo sapiens) (P41231 whole entry): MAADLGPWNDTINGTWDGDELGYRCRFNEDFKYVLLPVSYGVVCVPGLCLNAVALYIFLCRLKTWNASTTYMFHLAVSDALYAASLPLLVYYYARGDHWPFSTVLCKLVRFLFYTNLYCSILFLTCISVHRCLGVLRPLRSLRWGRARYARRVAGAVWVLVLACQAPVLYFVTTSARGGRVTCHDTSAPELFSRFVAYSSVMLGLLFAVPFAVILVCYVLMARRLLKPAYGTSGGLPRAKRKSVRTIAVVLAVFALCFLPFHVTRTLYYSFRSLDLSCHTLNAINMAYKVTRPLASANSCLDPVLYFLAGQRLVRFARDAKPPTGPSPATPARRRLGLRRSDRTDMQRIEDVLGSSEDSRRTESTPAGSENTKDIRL

[5] = target: P2Y purinoceptor 4 (Homo sapiens) (UniProt P51582); assay: Agonist activity at P2Y4R; type: functional
Chain of P2Y purinoceptor 4 (Homo sapiens) (P51582 whole entry): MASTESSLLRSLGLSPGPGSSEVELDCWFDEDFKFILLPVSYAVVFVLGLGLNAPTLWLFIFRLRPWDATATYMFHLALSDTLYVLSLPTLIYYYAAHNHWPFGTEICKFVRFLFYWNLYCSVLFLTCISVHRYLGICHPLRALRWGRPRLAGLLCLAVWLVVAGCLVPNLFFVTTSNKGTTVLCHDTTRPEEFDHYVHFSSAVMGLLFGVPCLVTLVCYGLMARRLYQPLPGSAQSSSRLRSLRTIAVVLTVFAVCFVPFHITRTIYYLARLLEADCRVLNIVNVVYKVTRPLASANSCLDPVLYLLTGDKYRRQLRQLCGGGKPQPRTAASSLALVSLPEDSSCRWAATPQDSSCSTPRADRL

[6] = target: P2Y purinoceptor 6 (Homo sapiens) (UniProt Q15077); assay: Agonist activity at P2Y6R; type: functional
Chain of P2Y purinoceptor 6 (Homo sapiens) (Q15077 whole entry): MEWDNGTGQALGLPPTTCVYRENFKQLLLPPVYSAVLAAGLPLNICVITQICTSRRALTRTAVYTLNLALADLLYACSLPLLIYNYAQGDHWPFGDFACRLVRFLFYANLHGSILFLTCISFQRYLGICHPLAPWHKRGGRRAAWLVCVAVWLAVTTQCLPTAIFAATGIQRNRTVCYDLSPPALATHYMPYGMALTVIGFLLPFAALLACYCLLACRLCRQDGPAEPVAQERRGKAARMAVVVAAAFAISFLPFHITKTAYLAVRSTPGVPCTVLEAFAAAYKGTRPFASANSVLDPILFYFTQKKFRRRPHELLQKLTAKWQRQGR

Serum [7] = assay: Ratio of half life of compound to half life of ADP in human serum at 40 mM by HPLC; type: ADME, cell-free; details: 40000 µM; procedure, shortened: as §2
[8] = as §1; type: ADME, cell-free; procedure, shortened: as §2
P2Y purinoceptor 1 [9] = target: P2Y purinoceptor 1 (Meleagris gallopavo, UniProt P49652); assay: Agonist activity at turkey P2Y1R expressed in 1321N1 cells assessed as increase in intracellular calcium concentration by spectrofluorimetry; type: functional, cell-based
Chain of P2Y purinoceptor 1 (Meleagris gallopavo, UniProt P49652) (P49652 whole entry): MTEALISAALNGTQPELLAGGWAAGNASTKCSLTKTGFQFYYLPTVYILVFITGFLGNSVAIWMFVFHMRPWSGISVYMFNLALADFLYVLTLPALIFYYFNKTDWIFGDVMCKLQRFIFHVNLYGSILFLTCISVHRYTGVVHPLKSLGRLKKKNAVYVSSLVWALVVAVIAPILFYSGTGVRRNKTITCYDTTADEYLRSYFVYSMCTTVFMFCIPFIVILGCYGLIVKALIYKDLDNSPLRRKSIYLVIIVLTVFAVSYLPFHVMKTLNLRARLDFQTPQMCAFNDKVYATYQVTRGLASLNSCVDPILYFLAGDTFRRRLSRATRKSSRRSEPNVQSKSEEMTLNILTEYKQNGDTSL
Procedure, shortened: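 Cell suspensions were treated with nucleotide at various concentrations at 37 °C in 10 mM Hepes-buffered saline pH 7.4 with 1 mM CaCl2 and 1 mM MgCl2. Maximal [Ca2+]i rise was read by dual-excitation spectrofluorometry and fitted to give EC50. Three experiments on separate days.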

Mus musculus [10] = assay: Antidiabetic activity in overnight fasted CD1 mouse assessed as reduction in blood glucose level at 30 mg/kg body weight, iv administered 10 mins post glucose challenge; type: functional, organism-based; design: dose 30 mg/kg
Rattus norvegicus [11] = assay: Antiplatelet activity in Lewis rat assessed as inhibition of ADP-induced aggregation measuring prolongation in bleeding time at 10 mg/kg body weight, po administered 30 mins prior to tail incision measured after 5 mins; type: functional, organism-based; design: dose 10 mg/kg
Procedure, shortened: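 Anesthetized Lewis rats (n = 5) were dosed orally 30 min before the tail was cut. Then 2 mm of tail tip was removed and the tail was placed upright in a saline-filled tube. Time to first arrest of bleeding (no bleeding for 20 s) was recorded.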

[12] = Half life in HCL/KCL buffer at pH 1.4 at 1.5 mg by HPLC; type: physicochemical
Procedure, shortened: (§3)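 Diastereomeric mixture, 1.5 mg, dissolved in 0.2 M HCl/KCl buffer adjusted to pH 1.4 and kept at 37 °C with hourly sampling. Parent HPLC peak integrated over time (TEAA/acetonitrile 88:12) and fitted to pseudo-first-order kinetics to give rate constant and t1/2.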

[13] = Chemical stability in HCL/KCL buffer at pH 1.4 assessed as hydrolysis rate constant of compound at 1.5 mg incubated for 24 hrs measured after every 1 hr over 12 hrs by HPLC; type: physicochemical; details: pH 1.4, 24 h; procedure, shortened: as §3
[14] = target: P2Y purinoceptor 1 (Rattus norvegicus) (UniProt P49651); assay: Agonist activity at rat P2Y1R assessed as glucose-dependent insulin secretion relative to control; type: functional
Chain of P2Y purinoceptor 1 (Rattus norvegicus) (P49651 whole entry): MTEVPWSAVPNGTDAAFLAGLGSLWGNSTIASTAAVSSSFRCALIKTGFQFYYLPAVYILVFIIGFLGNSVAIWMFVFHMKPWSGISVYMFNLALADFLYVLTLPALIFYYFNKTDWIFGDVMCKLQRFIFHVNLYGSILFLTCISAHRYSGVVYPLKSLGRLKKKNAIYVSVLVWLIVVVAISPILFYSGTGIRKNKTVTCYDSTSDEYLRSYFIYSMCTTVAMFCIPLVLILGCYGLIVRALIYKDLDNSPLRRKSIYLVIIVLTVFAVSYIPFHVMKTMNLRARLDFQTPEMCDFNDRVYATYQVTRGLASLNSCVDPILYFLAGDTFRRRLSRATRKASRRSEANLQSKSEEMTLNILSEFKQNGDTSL

P2Y purinoceptor 1 [15] = target: T1, P2Y purinoceptor 1 (Rattus norvegicus, UniProt P49651); assay: Agonist activity at rat P2Y1R expressed in HEK293 cells assessed as release of intracellular calcium by fluorescence based assay; type: functional, cell-based
T1 sequence (P49651 whole entry): as above

P2Y purinoceptor 1 [16] = target: T1, P2Y purinoceptor 1; assay: Agonist activity at rat P2Y1R assessed as glucose-dependent insulin secretion; type: functional
Mus musculus [17] = assay: Antiplatelet activity in Balb/c mouse assessed as inhibition of ADP-induced aggregation measuring prolongation of bleeding time at 30 mg/kg body weight, iv; type: functional
Procedure, shortened: (§4)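 Anaesthetised Balb/c mice given compound iv (0.3, 3 or 30 mg/kg) or saline. Five minutes later 2 mm of the tail tip was cut and the tail placed vertically in saline. Time to first arrest of bleeding (no bleeding for 20 s) was recorded. Bars are standard deviation.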

Mus musculus [18] = assay: Antidiabetic activity in db+/db- diabetic mouse model assessed as reduction in blood glucose level at 30 mg/kg body weight, iv administered 10 min post glucose challenge measured over 15 to 120 mins; type: functional, organism-based; design: dose 30 mg/kg
Procedure, shortened: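 Male db+/db− mice, 8 weeks old, grouped by body weight and glucose, then fasted overnight. Oral glucose 2 g/kg by gavage. Compound 30 mg/kg iv as in the naive-animal OGTT; n = 5. Blood glucose by glucometer at −30, 0, 15, 30, 60 and 120 min.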

[19] = target: P2Y purinoceptor 12 (Homo sapiens) (UniProt Q9H244); assay: Antagonist activity at human P2Y12R expressed in […] cells assessed as intracellular calcium level in presence of ADP; type: functional, cell-based
Chain of P2Y purinoceptor 12 (Homo sapiens) (Q9H244 whole entry): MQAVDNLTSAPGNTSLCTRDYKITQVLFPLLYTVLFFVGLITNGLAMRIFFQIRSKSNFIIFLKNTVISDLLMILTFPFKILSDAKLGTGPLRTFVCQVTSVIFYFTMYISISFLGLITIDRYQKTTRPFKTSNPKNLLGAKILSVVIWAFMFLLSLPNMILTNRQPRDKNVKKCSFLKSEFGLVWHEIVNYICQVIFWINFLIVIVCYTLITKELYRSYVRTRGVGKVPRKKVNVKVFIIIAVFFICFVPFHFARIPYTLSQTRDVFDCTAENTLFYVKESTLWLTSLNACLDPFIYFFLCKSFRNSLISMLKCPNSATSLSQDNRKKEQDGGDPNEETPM

Rattus norvegicus [20] = assay: Antiplatelet activity in Lewis rat assessed as inhibition of ADP-induced aggregation measuring prolongation in bleeding time at 30 mg/kg body weight, po administered 30 mins prior to tail incision measured after 5 mins; type: functional, organism-based; design: dose 30 mg/kg
Procedure, shortened: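 Lewis rats given compound 30 mg/kg or aspirin 10 mg/kg PO 30 min before tail incision; n = 5. 2 mm tail tip cut, tail placed in saline. Time to first bleeding arrest (20 s without bleeding) was recorded, and blood volume was judged against calibrated volumes after brief 600g spin.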

Mus musculus [21] = assay: Antiplatelet activity in Balb/c mouse assessed as inhibition of ADP-induced aggregation measuring prolongation in bleeding time at 30 mg/kg body weight, iv administered prior to tail incision measured after 5 mins relative to active clopidogrel metabolite R-361015; type: functional; procedure, shortened: as §4
[22] = Antiplatelet activity in human platelet rich plasma assessed as inhibition of ADP-induced platelet aggregation at 0.3 to 10 uM measured after 6 mins by aggregometry relative to control; type: functional
Procedure, shortened: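 Human platelet-rich plasma was obtained by spinning normal human plasma at 4400g for 30 s. PRP was incubated 15 min at 37 °C, then aggregation was induced with ADP (10 μM) and read after 6 min on a platelet aggregation profiler. PRP came from one subject, tested in duplicate. Prasugrel metabolite at 10 μM served as the positive control.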

Platelet = assay: Antiplatelet activity in human platelet rich plasma assessed as inhibition of ADP-induced platelet aggregation measured after 6 mins by aggregometry; type: functional
Procedure, shortened: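 Human PRP obtained by centrifuging plasma at 4400g for 30 s. PRP was incubated 15 min at 37 °C with compound (0.3–10 μM), then aggregation was induced with ADP 10 μM and read after 6 min on a platelet aggregation profiler. Prasugrel metabolite 10 μM served as positive control. One donor, duplicates.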

Mus musculus [23] = assay: Antidiabetic activity in STZ treated fasted ICR mouse assessed as reduction in blood glucose level at 30 mg/kg body weight, iv administered 10 min post glucose challenge measured over 15 to 120 mins; type: functional, organism-based; design: dose 30 mg/kg
Procedure, shortened: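 Male ICR mice given STZ 100 mg/kg IP after 4 h fast. On day 10, after ~16 h overnight fast, oral D-glucose 1 g/kg was given at 0 min. Compound was dosed iv at 7.5, 15 or 30 mg/kg 10 min after glucose; saline controls. Blood glucose by glucometer at 15, 30, 60 and 120 min. n = 5.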

Rattus norvegicus [24] = assay: Antidiabetic activity in overnight fasted Wister Han rat assessed as reduction in blood glucose level at 30 mg/kg body weight, iv administered 10 mins post glucose challenge measured within 45 mins (reference value: 155 mg/dl); type: functional

CSc1nc(N)c2ncn([C@@H]3O[C@H](COP(=O)(O)OP(=O)(O)O)[C@@H](O)[C@H]3O)c2n1
t1/2 (Serum [1]): 23 h
metabolised at 24 h, 40000 µM [2]: 50%
t1/2 [3]: 4.5 h

BP(=O)(OC[C@H]1O[C@@H](n2cnc3c(N)ncnc32)[C@H](O)[C@@H]1O)OP(=O)(O)O (stereo not given in full)
Activity [4]: inactive
Activity [5]: inactive
Activity [6]: inactive

Nc1ncnc2c1ncn2[C@@H]1O[C@H](COP(=O)(O)OP(=O)(O)O)[C@@H](O)[C@H]1O [ADENOSINE DIPHOSPHATE]
t1/2 (Serum [1]): 2 h
t1/2 [3]: 4 h

B[P@@](=O)(OC[C@H]1O[C@@H](n2cnc3c(N)nc(SC)nc32)[C@H](O)[C@@H]1O)OP(=O)(O)OP(=O)(O)OC[C@H]1O[C@@H](n2cnc3c(N)nc(SC)nc32)[C@H](O)[C@@H]1O.CCCCN(CCCC)CCCC.CCCCN(CCCC)CCCC.CCCCN(CCCC)CCCC
Ratio (Serum [7]): 7
half-life at 40000 µM [8]: 14 h
EC50 (P2Y purinoceptor 1 [9]): 140 nM

[BH3-][P@@](=O)(OC[C@H]1O[C@@H](n2cnc3c(N)ncnc32)[C@H](O)[C@@H]1O)OP(=O)([O-])[O-].[Na+].[Na+].[Na+]
t1/2 (Serum [1]): 3.5 h
EC50 (P2Y purinoceptor 1 [9]): 220 nM
t1/2 [3]: 4.2 h

B[P@](=O)(OC[C@H]1O[C@@H](n2cnc3c(N)nc(SC)nc32)[C@H](O)[C@@H]1O)OP(=O)(O)O
Activity (Mus musculus [10]): inactive
EC50 (P2Y purinoceptor 1 [9]): 1100 nM

CC(=O)Oc1ccccc1C(=O)O
inhibition (Rattus norvegicus [11]): Active

[BH3-]P(=O)(OC[C@H]1O[C@@H](n2cnc3c(N)nc(SC)nc32)[C@H](O)[C@@H]1O)OP(=O)([O-])[O-].[Na+].[Na+].[Na+] (mixture of isomers)
half-life [12]: 7.3 h
Drug degradation [13]: 2 ×10⁻⁵ /s
metabolised at 24 h, 40000 µM [2]: 30%
Activity [4]: inactive
Activity [5]: inactive
Activity [6]: inactive

B[P@@](=O)(OC[C@H]1O[C@@H](n2cnc3c(N)nc(SC)nc32)[C@H](O)[C@@H]1O)OP(=O)(O)OP(=O)(O)O
fold change (FC) [14]: 9
EC50 (P2Y purinoceptor 1 [15]): 2.6 nM
EC50 (P2Y purinoceptor 1 [16]): 28.1 nM

B[P@](=O)(OC[C@H]1O[C@@H](n2cnc3c(N)nc(SC)nc32)[C@H](O)[C@@H]1O)OP(=O)(O)OP(=O)(O)OC[C@H]1O[C@@H](n2cnc3c(N)nc(SC)nc32)[C@H](O)[C@@H]1O.CCCCN(CCCC)CCCC.CCCCN(CCCC)CCCC.CCCCN(CCCC)CCCC (single isomer, unassigned)
Ratio (Serum [7]): 7
half-life at 40000 µM [8]: 14 h
EC50 (P2Y purinoceptor 1 [9]): 190 nM

B[P@](=O)(OC[C@H]1O[C@@H](n2cnc3c(N)ncnc32)[C@H](O)[C@@H]1O)OP(=O)(O)O
EC50 (P2Y purinoceptor 1 [9]): 960 nM

BP(=O)(OC[C@H]1O[C@@H](n2cnc3c(N)nc(SC)nc32)[C@H](O)[C@@H]1O)OP(=O)(O)OP(=O)(O)OC[C@H]1O[C@@H](n2cnc3c(N)nc(SC)nc32)[C@H](O)[C@@H]1O.CCCCN(CCCC)CCCC.CCCCN(CCCC)CCCC.CCCCN(CCCC)CCCC (mixture of isomers)
Activity [4]: inactive
Activity [5]: inactive
Activity [6]: inactive

CC(=O)Oc1cc2c(s1)CCN(C(C(=O)C1CC1)c1ccccc1F)C2 (stereo not given)
Time (Mus musculus [17]): 9 min

[BH3-][P@@](=O)(OC[C@H]1O[C@@H](n2cnc3c(N)nc(SC)nc32)[C@H](O)[C@@H]1O)OP(=O)([O-])[O-].[Na+].[Na+].[Na+]
Time (Mus musculus [17]): 16 min
Activity (Mus musculus [18]): Active
Activity [19]: Active
inhibition (Rattus norvegicus [20]): Active
fold change (FC) (Mus musculus [21]): 1.5
fold change (FC) [22]: 3
inhibition (Platelet): Active
Activity (Mus musculus [23]): Active
Activity (Rattus norvegicus [24]): 87 mg/dL
half-life at 40000 µM [8]: > 24 h
t1/2 [3]: 6 h
